Assay results published in PubChem BioAssay.
Activity calls are given as the source filed them.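 How the source made its calls, unless noted: active means viability loss from added drug above about 55%, and viability with drug at most 40%, in both replicates (limit read from the data, passing the limit was not always enough); inconclusive means both conditions met in only one replicate; inactive means neither replicate meets both conditions.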

Assays:
[1] = Her2 expression decrease, cell viability multiplex – SKBR3 breast tumor cells, AlphaScreen, ATP viability, primary screen (AID 461;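 active means Her2 level under about 52% in both replicate screens, with viability over 70% of control, limit read from the data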;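 on Her2 level: lower value means less Her2 protein in the cells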;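 on viability: percent of carrier control wells set as 100% viability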); conditions: SKBR3 Her2 protein level, 18-24 h, measured here: SKBR3 viability, ATP luminescence, at 10 µM
[2] = biological target: Receptor tyrosine-protein kinase erbB-2 (Homo sapiens) (UniProt P04626); experiment: as above; conditions: 18-24 h, at 10 µM, stronger effect = lower value
Receptor tyrosine-protein kinase erbB-2 (Homo sapiens), sequence (P04626 whole entry, looked up): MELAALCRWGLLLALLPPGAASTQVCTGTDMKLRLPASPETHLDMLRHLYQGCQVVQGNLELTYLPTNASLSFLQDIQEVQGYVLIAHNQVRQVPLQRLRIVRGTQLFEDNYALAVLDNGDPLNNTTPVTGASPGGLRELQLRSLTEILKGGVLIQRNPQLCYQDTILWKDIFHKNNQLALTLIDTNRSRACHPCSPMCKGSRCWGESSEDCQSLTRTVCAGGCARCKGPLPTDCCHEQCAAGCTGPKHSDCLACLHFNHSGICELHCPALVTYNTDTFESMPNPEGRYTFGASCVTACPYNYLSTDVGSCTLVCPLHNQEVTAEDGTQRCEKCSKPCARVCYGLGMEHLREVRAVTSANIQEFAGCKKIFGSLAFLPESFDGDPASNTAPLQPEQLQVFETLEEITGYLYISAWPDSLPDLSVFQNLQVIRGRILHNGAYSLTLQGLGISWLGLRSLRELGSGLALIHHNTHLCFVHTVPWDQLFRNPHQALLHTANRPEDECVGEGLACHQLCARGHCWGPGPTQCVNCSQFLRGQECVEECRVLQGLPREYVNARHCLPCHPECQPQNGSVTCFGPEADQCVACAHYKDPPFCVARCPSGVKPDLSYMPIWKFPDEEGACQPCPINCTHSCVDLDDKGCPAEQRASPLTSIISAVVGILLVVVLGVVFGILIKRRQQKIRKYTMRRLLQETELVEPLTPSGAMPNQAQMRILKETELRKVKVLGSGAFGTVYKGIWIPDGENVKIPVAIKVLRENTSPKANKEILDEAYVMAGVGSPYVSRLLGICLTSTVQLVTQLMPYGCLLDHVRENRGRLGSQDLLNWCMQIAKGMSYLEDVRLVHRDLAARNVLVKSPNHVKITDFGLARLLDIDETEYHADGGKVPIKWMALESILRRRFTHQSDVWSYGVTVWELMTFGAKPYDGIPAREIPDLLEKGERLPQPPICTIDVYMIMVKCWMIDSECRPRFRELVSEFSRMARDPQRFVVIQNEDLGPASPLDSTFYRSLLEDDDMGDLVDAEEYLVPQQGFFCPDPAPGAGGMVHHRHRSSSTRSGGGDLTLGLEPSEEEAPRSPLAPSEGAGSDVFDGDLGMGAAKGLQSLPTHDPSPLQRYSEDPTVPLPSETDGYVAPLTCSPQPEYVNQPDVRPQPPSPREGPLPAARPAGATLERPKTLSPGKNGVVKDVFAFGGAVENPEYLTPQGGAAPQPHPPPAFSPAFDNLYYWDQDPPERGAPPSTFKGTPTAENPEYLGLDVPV

[3] = reduced viability of SK-BR-3 breast cancer cells – cell-based, 24 h, human, pilot screen (AID 572;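 active means viability at or below 10% of carrier control in both of two separate runs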;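 further: compound exposure lasted between 18 and 24 h rather than exactly 24 h; 100% = carrier-treated control wells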); conditions: SK-BR-3 viability, CellTiter-Glo luminescence, at 10 µM, stronger effect = lower value
[4] = HUVEC growth inhibition – cell-based, human, primary screen (AID 575;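 active means viability at or below 30% in both replicate assays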;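 further: 100% = median of untreated cell wells with 0.1% DMSO on each plate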); conditions: HUVEC proliferation, CellTiter-Glo luminescence, 72 h; at 10 µM; stronger effect = lower value
Summary of the method: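 Test system: primary human umbilical vein endothelial cells. Quantity: 1250 cells/well. Compound: single 10 µM dose, 0.1% DMSO, from 5x medium stock. Timing: 72 h treatment at 37 °C. Detection: ATP-based CellTiter-Glo luminescent read. Benchmarks: vehicle and MePR control wells. Format: 384-well plates coated with collagen.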

[5] = H69AR cell proliferation blockers – human, duplicate replicates, primary screen (AID 580;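 active means viability at or under a set limit in both replicates, limit being median viability minus 3 SD, cut at about 48% in these data, passing the limit was not always enough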;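 further: 100% = mean luminescence of untreated wells and 0% = no signal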); conditions: H69AR lung tumor cells viability, ATP luminescence, 72 h; at 10 µM; stronger effect = lower value
[6] = MRP1 drug-resistance reversers in H69AR cells – cell-based, doxorubicin co-treatment, pilot screen (AID 601); conditions: CellTiter-Glo, 72 h, at 10 µM; for differential viability (reversal): stronger effect = higher value
[7] = yeast transport mutant growth inhibition pilot in 384-well plates, post-Golgi transport modulator project (AID 636; in the data active means inhibition above about 31%); conditions: absorbance 615 nm, about 18 h, stronger effect = higher value
[8] = growth suppression of yeast trafficking mutant, preliminary HTS, modulators of trafficking downstream of Golgi apparatus project, 1536-format plate, OD 615 nm (AID 637; in the data active means inhibition above about 30%); conditions: yeast transport mutant growth, absorbance 615 nm, 18 h; stronger effect = higher value
[9] = H69AR cells + 2 uM doxorubicin, measured here: viability with 2 uM doxorubicin, stronger effect = lower value
[10] = H69AR cells, compound alone cytotoxicity

SMILES | viability [1] [%] | Her2 level [2] | viability [3] | viability [4] | viability [5] | differential viability (reversal) ([6]; H69AR cells + 2 uM doxorubicin) | viability [6, 9] [%] | viability [6, 10] [%] | inhibition [7] | inhibition [8]
COc1ccc(C(=O)CN2C(=O)NC3(CCCc4ccccc43)C2=O)cc1OC (stereo not given) | 98 | 84.5% (inactive) | 98% (inactive) | 95.6% (inactive) | 88.6% (inactive) | 10.9% (inactive) | 77.7 | 88.6 | -1.87% (inactive) | 2.42% (inactive)
O=C(NC1CCCCC1)N(Cc1ccc(F)cc1)Cc1nc2ccccc2c(=O)[nH]1 | 98.5 | 80% (inactive) | 98.5% (inactive) | 78.2% (inactive) | 100% (inactive) | 7.63% (inactive) | 92.4 | 100 | -5.66% (inactive) | -1.83% (inactive)
O=C(c1ccco1)N1CCN(c2c(-c3ccccc3)c3cc(Cl)ccc3[nH]c2=O)CC1 | 94 | 61.5% (inactive) | 94% (inactive) | 52.4% (inactive) | 24.5% (active) | 17.6% (inactive) | 6.86 | 24.5 | -2.11% (inactive) | 7.42% (inactive)
CN(C(=O)c1ccc(S(=O)(=O)NC2CCCC2)cc1)C1CCCCC1 | 101 | 87% (inactive) | 101% (inactive) | 103% (inactive) | 102% (inactive) | 9.82% (inactive) | 92.3 | 102 | -3.38% (inactive) | -7.54% (inactive)
COc1ccc(Cn2c(=O)[nH]c3cc(C(=O)NCCCN4CCCC4)ccc3c2=O)cc1 | 106 | 94% (inactive) | 106% (inactive) | 103% (inactive) | 92.3% (inactive) | 6.71% (inactive) | 85.6 | 92.3 | -7.03% (inactive) | 4.33% (inactive)
Cc1cc2c(cc(C(=O)OCC(=O)NCc3cccs3)n2C(C)C)o1 | 83 | 63.5% (inactive) | 83% (inactive) | 37.3% (inactive) | 21.7% (active) | -30.4% (inactive) | 52.1 | 21.7 | -6% (inactive) | 5.9% (inactive)
CC(=O)NCc1cccc(CNC(C)=O)n1 | 84.5 | 82.5% (inactive) | 84.5% (inactive) | 88.4% (inactive) | 98% (inactive) | 7.96% (inactive) | 90.1 | 98 | -6.8% (inactive) | -6.67% (inactive)
Cc1c(NS(=O)(=O)c2ccc3c(c2)n(C)c(=O)n3C)c(=O)n(-c2ccccc2)n1C | 113 | 93% (inactive) | 113% (inactive) | 87.3% (inactive) | 94.2% (inactive) | 3.4% (inactive) | 90.8 | 94.2 | -4.67% (inactive) | -0.98% (inactive)
C/C(=C\C(=O)O)CC(=O)O | 100 | 119% (inactive) | 100% (inactive) | 98% (inactive) | 84.5% (inactive) | -15.7% (inactive) | 100 | 84.5 | -7.5% (inactive) | 5.25% (inactive)
CCOCC(=O)Nc1nc2ccc(OC)cc2s1 | 107 | 102% (inactive) | 107% (inactive) | 93.9% (inactive) | 90.4% (inactive) | 8.94% (inactive) | 81.5 | 90.4 | 0.79% (inactive) | 5.57% (inactive)
O=C(CC(CC(=O)c1ccccc1)C(=O)O)c1ccccc1 | 89 | 101% (inactive) | 89% (inactive) | 107% (inactive) | 102% (inactive) | 5.54% (inactive) | 96.5 | 102 | 3.6% (inactive) | -6.77% (inactive)
COc1cc(Nc2cc(C)nc3ncnn23)cc(OC)c1OC | 102 | 98.5% (inactive) | 102% (inactive) | 98.2% (inactive) | 100% (inactive) | 21% (inactive) | 79.3 | 100 | 1.6% (inactive) | -3.11% (inactive)
Cc1ccc(-c2nnc(SC(C)C#N)n2N)cc1 (stereo not given) | 108 | 83% (inactive) | 108% (inactive) | 88.5% (inactive) | 92.3% (inactive) | 9.2% (inactive) | 83.1 | 92.3 | -5.68% (inactive) | 4.44% (inactive)
